In ChEMBL document CHEMBL5724801, “EUbOPEN Chemogenomics Library - Multiplex” (2024):
Several values for one entry are separate records, joined by “and”; a condition that tells them apart may be missing. Equal values may be shown once.

Test system: HEK-293T
Test: Multiplex assay against HEK293T
Assay type: toxicity, cell-based
Settings: human
Method in brief: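 Cells were classed with CellPathfinder machine-learning gating, first as Hoechst high-intensity objects or normal cells, then (normal cells) as healthy, pyknosed or fragmented nuclei, and finally (pyknosed cells) as mitotic or apoptotic. Staining of live cells at seeding used Hoechst33342, BioTracker Green Microtubule Cytoskeleton Dye, MitoTracker Red and Annexin V Alexa Fluor 680, with imaging on a CQ1 microscope at 37°C and 5% CO2 after compound addition. Tubulin, mitochondrial-mass and membrane-permeability phenotypes are per cents of healthy-nucleus cells.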

[1] = 12 h, 1 µM, compound concentration 1 uM
[2] = 12 h, 10 µM, compound concentration 10 uM
[3] = 24 h, 1 µM, compound concentration 1 uM
[4] = 24 h, 10 µM, compound concentration 10 uM
[5] = 48 h, 1 µM, compound concentration 1 uM
[6] = 48 h, 10 µM, compound concentration 10 uM

SMILES: COc1c(C)cc(NC(=O)c2nn(Cc3ccc(F)cc3)c3c2CN(C(=O)c2ccc[nH]2)C[C@]3(C)C(N)=O)cc1C
- Population Apoptotic (%) [1]: 42% and 38%
- Population Fragmented Nuclei (%) [1]: 6% and 7%
- Population Healthy Nuclei (%) [1]: 79% and 75%
- Population Hoechst High Intensity Objects (%) [1]: 7% and 5%
- Population Membrane Permeable-Phenotype (%) [1]: 0%
- Population Mitochondria Different-Phenotype (%) [1]: 51% and 58%
- Population Mitotic Cells (%) [1]: 57% and 61%
- Population Normal (%) [1]: 92% and 94%
- Population Pyknosed Nuclei (%) [1]: 13% and 17%
- Population Tubulin-Different-Phenotype (%) [1]: 36% and 29%
- Total Cell Count [1]: 426 and 304
- Population Apoptotic (%) [2]: 67% and 59%
- Population Fragmented Nuclei (%) [2]: 4% and 6%
- Population Healthy Nuclei (%) [2]: 77% and 71%
- Population Hoechst High Intensity Objects (%) [2]: 13%
- Population Membrane Permeable-Phenotype (%) [2]: 0%
- Population Mitochondria Different-Phenotype (%) [2]: 90% and 95%
- Population Mitotic Cells (%) [2]: 32% and 40%
- Population Normal (%) [2]: 86%
- Population Pyknosed Nuclei (%) [2]: 17% and 21%
- Population Tubulin-Different-Phenotype (%) [2]: 62% and 63%
- Total Cell Count [2]: 383 and 285
- Population Apoptotic (%) [3]: 21% and 51%
- Population Fragmented Nuclei (%) [3]: 7% and 5%
- Population Healthy Nuclei (%) [3]: 80% and 86%
- Population Hoechst High Intensity Objects (%) [3]: 4%
- Population Membrane Permeable-Phenotype (%) [3]: 0%
- Population Mitochondria Different-Phenotype (%) [3]: 30% and 43%
- Population Mitotic Cells (%) [3]: 78% and 48%
- Population Normal (%) [3]: 95%
- Population Pyknosed Nuclei (%) [3]: 12% and 7%
- Population Tubulin-Different-Phenotype (%) [3]: 24% and 16%
- Total Cell Count [3]: 574 and 422
- Population Apoptotic (%) [4]: 53% and 67%
- Population Fragmented Nuclei (%) [4]: 6% and 5%
- Population Healthy Nuclei (%) [4]: 73% and 74%
- Population Hoechst High Intensity Objects (%) [4]: 11% and 15%
- Population Membrane Permeable-Phenotype (%) [4]: 0%
- Population Mitochondria Different-Phenotype (%) [4]: 91% and 92%
- Population Mitotic Cells (%) [4]: 46% and 32%
- Population Normal (%) [4]: 88% and 84%
- Population Pyknosed Nuclei (%) [4]: 19%
- Population Tubulin-Different-Phenotype (%) [4]: 61% and 56%
- Total Cell Count [4]: 403 and 313
- Population Apoptotic (%) [5]: 21% and 39%
- Population Fragmented Nuclei (%) [5]: 11% and 12%
- Population Healthy Nuclei (%) [5]: 81%
- Population Hoechst High Intensity Objects (%) [5]: 2% and 3%
- Population Membrane Permeable-Phenotype (%) [5]: 1%
- Population Mitochondria Different-Phenotype (%) [5]: 25% and 28%
- Population Mitotic Cells (%) [5]: 78% and 60%
- Population Normal (%) [5]: 97% and 96%
- Population Pyknosed Nuclei (%) [5]: 6%
- Population Tubulin-Different-Phenotype (%) [5]: 18% and 9%
- Total Cell Count [5]: 920 and 652
- Population Apoptotic (%) [6]: 60% and 80%
- Population Fragmented Nuclei (%) [6]: 8% and 9%
- Population Healthy Nuclei (%) [6]: 76% and 81%
- Population Hoechst High Intensity Objects (%) [6]: 14% and 10%
- Population Membrane Permeable-Phenotype (%) [6]: 0%
- Population Mitochondria Different-Phenotype (%) [6]: 93% and 90%
- Population Mitotic Cells (%) [6]: 39% and 19%
- Population Normal (%) [6]: 85% and 89%
- Population Pyknosed Nuclei (%) [6]: 15% and 9%
- Population Tubulin-Different-Phenotype (%) [6]: 66% and 59%
- Total Cell Count [6]: 467 and 376

SMILES: COc1cc(C(=O)N2CC[C@@H](O)[C@@H](N)C2)cc2nc(-c3cc4ccccc4n3CC3CC3)n(C)c12.Cl
- Population Apoptotic (%) [1]: 48% and 70%
- Population Fragmented Nuclei (%) [1]: 6% and 2%
- Population Healthy Nuclei (%) [1]: 79% and 77%
- Population Hoechst High Intensity Objects (%) [1]: 10% and 15%
- Population Membrane Permeable-Phenotype (%) [1]: 0%
- Population Mitochondria Different-Phenotype (%) [1]: 56% and 71%
- Population Mitotic Cells (%) [1]: 51% and 29%
- Population Normal (%) [1]: 89% and 84%
- Population Pyknosed Nuclei (%) [1]: 13% and 20%
- Population Tubulin-Different-Phenotype (%) [1]: 52% and 37%
- Total Cell Count [1]: 398 and 281
- Population Apoptotic (%) [2]: 71%
- Population Fragmented Nuclei (%) [2]: 5% and 4%
- Population Healthy Nuclei (%) [2]: 66% and 80%
- Population Hoechst High Intensity Objects (%) [2]: 21% and 18%
- Population Membrane Permeable-Phenotype (%) [2]: 0% and 2%
- Population Mitochondria Different-Phenotype (%) [2]: 90% and 88%
- Population Mitotic Cells (%) [2]: 28%
- Population Normal (%) [2]: 78% and 81%
- Population Pyknosed Nuclei (%) [2]: 28% and 15%
- Population Tubulin-Different-Phenotype (%) [2]: 79% and 72%
- Total Cell Count [2]: 260 and 350
- Population Apoptotic (%) [3]: 42% and 60%
- Population Fragmented Nuclei (%) [3]: 9% and 7%
- Population Healthy Nuclei (%) [3]: 77% and 79%
- Population Hoechst High Intensity Objects (%) [3]: 6% and 12%
- Population Membrane Permeable-Phenotype (%) [3]: 0%
- Population Mitochondria Different-Phenotype (%) [3]: 42% and 64%
- Population Mitotic Cells (%) [3]: 57% and 39%
- Population Normal (%) [3]: 93% and 87%
- Population Pyknosed Nuclei (%) [3]: 13% and 12%
- Population Tubulin-Different-Phenotype (%) [3]: 33% and 30%
- Total Cell Count [3]: 527 and 363
- Population Apoptotic (%) [4]: 58% and 65%
- Population Fragmented Nuclei (%) [4]: 8% and 6%
- Population Healthy Nuclei (%) [4]: 70% and 78%
- Population Hoechst High Intensity Objects (%) [4]: 18% and 21%
- Population Membrane Permeable-Phenotype (%) [4]: 0%
- Population Mitochondria Different-Phenotype (%) [4]: 94% and 92%
- Population Mitotic Cells (%) [4]: 41% and 34%
- Population Normal (%) [4]: 81% and 78%
- Population Pyknosed Nuclei (%) [4]: 20% and 15%
- Population Tubulin-Different-Phenotype (%) [4]: 78% and 74%
- Total Cell Count [4]: 312 and 411
- Population Apoptotic (%) [5]: 24% and 64%
- Population Fragmented Nuclei (%) [5]: 9%
- Population Healthy Nuclei (%) [5]: 79% and 80%
- Population Hoechst High Intensity Objects (%) [5]: 5% and 7%
- Population Membrane Permeable-Phenotype (%) [5]: 0%
- Population Mitochondria Different-Phenotype (%) [5]: 37% and 48%
- Population Mitotic Cells (%) [5]: 75% and 36%
- Population Normal (%) [5]: 94% and 92%
- Population Pyknosed Nuclei (%) [5]: 10%
- Population Tubulin-Different-Phenotype (%) [5]: 28% and 22%
- Total Cell Count [5]: 816 and 520
- Population Apoptotic (%) [6]: 76%
- Population Fragmented Nuclei (%) [6]: 13%
- Population Healthy Nuclei (%) [6]: 68% and 75%
- Population Hoechst High Intensity Objects (%) [6]: 18% and 23%
- Population Membrane Permeable-Phenotype (%) [6]: 0%
- Population Mitochondria Different-Phenotype (%) [6]: 89% and 87%
- Population Mitotic Cells (%) [6]: 23%
- Population Normal (%) [6]: 81% and 76%
- Population Pyknosed Nuclei (%) [6]: 17% and 10%
- Population Tubulin-Different-Phenotype (%) [6]: 81% and 74%
- Total Cell Count [6]: 386 and 467
